In ChEMBL document CHEMBL1153313, “Fluorinated 9H-xanthene-9-carboxylic acid oxazol-2-yl-amides as potent, orally available mGlu1 receptor enhancers” (Bioorg Med Chem Lett, 2009):

What was measured:
[1] = target: Metabotropic glutamate receptor 1 (Rattus norvegicus) (UniProt P23385); assay: Agonist activity at rat mGlu1 receptor expressed in HEK293 cells assessed as increase in intracellular calcium by FLIPR assay relative to control; format: functional, cell-based; design: concentration or dose not given beside the values
Chain of Metabotropic glutamate receptor 1 (Rattus norvegicus) (P23385 19-1199 limits assumed): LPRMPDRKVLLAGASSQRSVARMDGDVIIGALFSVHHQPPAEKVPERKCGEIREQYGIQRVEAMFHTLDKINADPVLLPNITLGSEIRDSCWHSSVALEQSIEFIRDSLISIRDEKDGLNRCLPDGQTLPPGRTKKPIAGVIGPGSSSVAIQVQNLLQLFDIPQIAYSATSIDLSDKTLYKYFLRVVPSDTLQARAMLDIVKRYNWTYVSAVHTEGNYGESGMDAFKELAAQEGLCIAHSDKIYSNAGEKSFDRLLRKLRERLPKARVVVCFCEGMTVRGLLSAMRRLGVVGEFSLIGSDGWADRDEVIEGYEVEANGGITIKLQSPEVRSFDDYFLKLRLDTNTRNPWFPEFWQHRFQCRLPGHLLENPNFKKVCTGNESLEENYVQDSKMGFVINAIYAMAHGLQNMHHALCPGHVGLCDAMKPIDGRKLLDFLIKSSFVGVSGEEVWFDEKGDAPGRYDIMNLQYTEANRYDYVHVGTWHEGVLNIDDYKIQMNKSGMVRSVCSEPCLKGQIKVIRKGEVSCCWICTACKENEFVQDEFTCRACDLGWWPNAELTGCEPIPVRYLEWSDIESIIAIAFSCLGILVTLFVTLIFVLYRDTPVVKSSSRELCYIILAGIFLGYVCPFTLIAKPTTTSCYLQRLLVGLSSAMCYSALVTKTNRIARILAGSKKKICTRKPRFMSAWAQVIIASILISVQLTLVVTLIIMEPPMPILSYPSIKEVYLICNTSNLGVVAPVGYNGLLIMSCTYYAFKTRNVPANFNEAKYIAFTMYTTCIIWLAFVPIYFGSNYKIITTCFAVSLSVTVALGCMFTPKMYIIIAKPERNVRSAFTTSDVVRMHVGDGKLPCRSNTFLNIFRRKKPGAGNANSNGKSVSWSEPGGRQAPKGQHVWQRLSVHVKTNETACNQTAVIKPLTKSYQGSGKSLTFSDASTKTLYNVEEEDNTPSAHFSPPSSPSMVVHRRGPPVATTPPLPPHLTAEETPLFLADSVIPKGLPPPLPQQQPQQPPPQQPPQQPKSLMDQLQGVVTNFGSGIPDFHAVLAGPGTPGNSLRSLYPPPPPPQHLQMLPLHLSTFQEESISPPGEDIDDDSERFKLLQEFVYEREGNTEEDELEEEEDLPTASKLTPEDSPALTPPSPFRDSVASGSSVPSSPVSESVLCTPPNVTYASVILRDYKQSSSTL
In short: (§1)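 Rat mGlu1a transiently transfected into HEK-293 cells, which were loaded with Fluo-3 AM for 1 h and then washed 4 times in assay buffer (DMEM with Hank's salts, 20 mM HEPES). [Ca2+]i was read on a fluorometric imaging plate reader and converted to fluorescence ratios. EC50 is the mean of separate values from at least three individual experiments.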

[2] = test system: Rattus norvegicus; assay: Volume of distribution in rat at 10 mg/kg, iv and po; format: ADME, organism-based; design: dose 10 mg/kg, route oral; conditions: in vivo
In short: (§2)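 Wistar rats, two per group, fitted with implanted jugular vein catheters. These catheters were used for the iv bolus and for blood sampling. Blood was drawn at 0.3, 0.5, 1, 2, 4, 8 and 24 h after iv or po administration for the plasma pharmacokinetic parameters.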

[3] = target: Metabotropic glutamate receptor 1 (Rattus norvegicus) (UniProt P23385); assay: Agonist activity at rat mGlu1 receptor expressed in CHO cells assessed as […] of glutamate-activated K+ currents by electrophysiology relative to glutamate; format: functional, cell-based; design: concentration or dose not given beside the values
[4] = target: T1, Metabotropic glutamate receptor 1 (Rattus norvegicus, UniProt P23385); assay: Agonist activity at rat mGlu1 receptor expressed in CHO cells assessed as potentiation of glutamate-activated K+ currents by electrophysiology
T1 sequence (P23385 whole entry): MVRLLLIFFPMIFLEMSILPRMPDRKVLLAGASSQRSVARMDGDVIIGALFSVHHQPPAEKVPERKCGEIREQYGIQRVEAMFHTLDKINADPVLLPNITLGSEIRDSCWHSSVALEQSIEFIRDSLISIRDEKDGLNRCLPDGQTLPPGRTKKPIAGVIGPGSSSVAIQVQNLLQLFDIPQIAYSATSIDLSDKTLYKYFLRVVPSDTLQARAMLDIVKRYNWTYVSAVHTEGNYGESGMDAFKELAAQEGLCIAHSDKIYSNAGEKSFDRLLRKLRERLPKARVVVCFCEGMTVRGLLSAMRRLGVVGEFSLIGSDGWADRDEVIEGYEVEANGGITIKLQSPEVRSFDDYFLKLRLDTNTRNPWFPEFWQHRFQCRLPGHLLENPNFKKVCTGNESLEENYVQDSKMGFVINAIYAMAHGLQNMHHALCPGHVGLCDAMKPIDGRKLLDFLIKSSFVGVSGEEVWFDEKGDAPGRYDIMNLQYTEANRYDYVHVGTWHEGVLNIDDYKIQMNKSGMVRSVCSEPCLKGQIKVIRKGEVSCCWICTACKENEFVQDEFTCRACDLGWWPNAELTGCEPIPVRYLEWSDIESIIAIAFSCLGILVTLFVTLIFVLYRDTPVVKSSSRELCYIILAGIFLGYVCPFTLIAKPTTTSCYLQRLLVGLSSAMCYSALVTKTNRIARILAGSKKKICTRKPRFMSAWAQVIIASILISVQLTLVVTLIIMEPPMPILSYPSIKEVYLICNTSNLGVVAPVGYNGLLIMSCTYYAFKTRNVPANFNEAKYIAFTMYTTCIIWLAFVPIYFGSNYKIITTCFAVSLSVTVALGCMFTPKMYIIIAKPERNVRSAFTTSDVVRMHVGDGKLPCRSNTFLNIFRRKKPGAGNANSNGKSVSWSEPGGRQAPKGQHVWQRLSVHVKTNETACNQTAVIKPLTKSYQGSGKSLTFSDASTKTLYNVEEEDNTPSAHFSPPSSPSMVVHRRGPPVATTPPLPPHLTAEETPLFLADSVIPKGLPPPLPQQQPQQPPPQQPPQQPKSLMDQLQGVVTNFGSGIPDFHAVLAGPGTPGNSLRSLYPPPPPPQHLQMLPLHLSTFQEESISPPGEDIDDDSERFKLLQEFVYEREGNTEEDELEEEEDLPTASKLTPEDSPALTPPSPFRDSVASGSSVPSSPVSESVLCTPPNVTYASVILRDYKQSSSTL

[5] = Cmax in rat plasma at 10 mg/kg, po; format: ADME, organism-based; design: dose 10 mg/kg, route oral; in short: as §2
[6] = Metabolic stability in rat microsomes assessed as intrinsic clearance per mg protein; format: ADME, Microsome
[7] = Half life in rat at 10 mg/kg, iv and po; format: ADME, organism-based; design: dose 10 mg/kg, route oral; conditions: in vivo; in short: as §2
[8] = target: T1, Metabotropic glutamate receptor 1; assay: Agonist activity at rat mGlu1 receptor expressed in HEK293 cells assessed as increase in intracellular calcium by FLIPR assay; format: functional, cell-based; in short: as §1
[9] = Cmax in rat plasma at 6 mg/kg, po; format: ADME, organism-based; design: dose 6 mg/kg, route oral; in short: as §2
[10] = Clearance in rat at 3 mg/kg, iv and 6 mg/kg, po; format: ADME, organism-based; conditions: in vivo; in short: as §2
[11] = Half life in rat at 3 mg/kg, iv and 6 mg/kg, po; format: ADME, organism-based; conditions: in vivo; in short: as §2
[12] = Volume of distribution in rat at 3 mg/kg, iv and 6 mg/kg, po; format: ADME, organism-based; conditions: in vivo, read-out: Vdss; in short: as §2
[13] = Half life in rat at 1 mg/kg, iv and 10 mg/kg, po; format: ADME, organism-based; conditions: in vivo; in short: as §2
[14] = Volume of distribution in rat at 1 mg/kg, iv and 10 mg/kg, po; format: ADME, organism-based; conditions: in vivo, read-out: Vdss; in short: as §2
[15] = Ratio of drug level in brain to plasma in rat at 1 mg/kg, iv and 6 mg/kg, po; format: ADME, organism-based; conditions: in the assay text read “10 mg/kg” for “6 mg/kg”, read-out: BPR
In short: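 Brain/plasma ratio came from iv infusion in Wistar rats, two per group, at 1 mg/kg/h via catheter. Blood was sampled sublingually at 1, 3 and 5 h after administration. Brain tissue was taken by decapitation under isoflurane anaesthesia.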

[16] = Clearance in rat at 1 mg/kg, iv and 10 mg/kg, po; format: ADME, organism-based; conditions: in vivo; in short: as §2
[17] = Half life in rat at 5 mg/kg, iv and 10 mg/kg, po; format: ADME, organism-based; conditions: in vivo; in short: as §2
[18] = Volume of distribution in rat at 5 mg/kg, iv and 10 mg/kg, po; format: ADME, organism-based; conditions: in vivo, read-out: Vdss; in short: as §2
[19] = Clearance in rat at 5 mg/kg, iv and 10 mg/kg, po; format: ADME, organism-based; conditions: in vivo; in short: as §2

Structure (SMILES)	Activity [1]	Activity [3]	EC50 [4]	clearance [6]	EC50 ([8]; read-out: EC50)	other results
Cc1nc(NC(=O)C2c3ccccc3Oc3ccccc32)no1	100%		220 nM	42 µL/min/mg	52 nM	Vdss [2]: 1.7 L/kg; Cmax [5]: 1330 ng/mL; half-life [7]: 19.2 min
O=C(Nc1nc(C(F)(F)F)co1)C1c2ccccc2Oc2cc(F)ccc21 (racemic)	50%	570%	260 nM	34 µL/min/mg	40 nM	
O=C(Nc1ncc(C(F)(F)F)o1)C1c2ccccc2Oc2cc(F)ccc21 (racemic)				28 µL/min/mg		EC50 ([8]; hek293): Not Active
O=C(Nc1ncc(C(F)(F)F)o1)C1c2ccc(F)cc2Oc2cc(F)ccc21						EC50 ([8]; hek293): Not Active
O=C(Nc1nc(C(F)(F)F)co1)C1c2cccc(F)c2Oc2c(F)cccc21	51%	707%	161 nM	18 µL/min/mg	47 nM	half-life [13]: 234 min; Vd [14]: 0.43 L/kg; Kp [15]: 0.2; clearance [16]: 3.79 mL/min/kg; Cmax [5]: 2070 ng/mL
O=C(Nc1nc(C(F)(F)F)co1)C1c2ccccc2Oc2c(F)cccc21 (racemic)	84%	1190%	102 nM	33 µL/min/mg	19 nM	half-life [17]: 222 min; Vd [18]: 0.99 L/kg; clearance [19]: 3.3 mL/min/kg; Cmax [5]: 1440 ng/mL
O=C(Nc1ncc(C(F)(F)F)o1)C1c2ccccc2Oc2c(F)cccc21 (racemic)	50%	910%	131 nM	32 µL/min/mg		

Continued, in another order:

Activity [1]	Activity [3]	EC50 [4]	clearance [6]	EC50 ([8]; read-out: EC50)	Structure (SMILES)	other results
86%	1130%	202 nM	108 µL/min/mg		O=C(Nc1nc(C(F)(F)F)co1)C1c2ccccc2Oc2ccccc21	Vdss [2]: 0.67 L/kg; Cmax [5]: 1330 ng/mL; half-life [7]: 54.6 min
36%	568%	162 nM	12 µL/min/mg	25 nM	O=C(Nc1ncc(C(F)(F)F)o1)C1c2cccc(F)c2Oc2c(F)cccc21	
57%	1220%	67 nM	40 µL/min/mg	20 nM	O=C(Nc1ncc(C(F)(F)F)o1)C1c2ccccc2Oc2ccc(F)cc21 (racemic)	
63%			61 µL/min/mg	40 nM	O=C(Nc1nc(C(F)(F)F)co1)C1c2ccccc2Oc2ccc(F)cc21 (racemic)	
48%	300%	90 nM	9 µL/min/mg		O=C(Nc1nc(C(F)(F)F)co1)C1c2cc(F)ccc2Oc2ccc(F)cc21	Cmax [9]: 1810 ng/mL; clearance [10]: 7.4 mL/min/kg; half-life [11]: 148 min; Vd [12]: 0.9 L/kg
104%	3060%	394 nM	50 µL/min/mg		O=C(Nc1ncc(C(F)(F)F)o1)C1c2ccccc2Oc2ccccc21	
			38 µL/min/mg		O=C(Nc1nc(C(F)(F)F)co1)C1c2ccc(F)cc2Oc2cc(F)ccc21	EC50 ([8]; hek293): Not Active
